According to ChEMBL document CHEMBL3525938, “Whole-body physiologically based pharmacokinetic model for nutlin-3a in mice after intravenous and oral administration” (Drug Metab Dispos, 2011):

Columns and labels:
Muscle tissue [1] = assay: Drug uptake in C57BL/6 mouse muscle at 50 to 200 mg/kg, po as single dose measured at 2 hrs; format: ADME, organism-based; set-up: dose 50-200 mg/kg, route oral; conditions: in vivo
Intestine [2] = assay: Drug uptake in C57BL/6 mouse intestine at 50 to 200 mg/kg, po as single dose measured at 2 hrs; format: ADME, organism-based; set-up: dose 50-200 mg/kg, route oral; conditions: in vivo
Liver [3] = assay: Drug uptake in C57BL/6 mouse liver at 10 mg/kg, iv as single dose measured at 24 hrs; format: ADME, organism-based; set-up: dose 10 mg/kg, route intravenous; conditions: in vivo
Method in brief: (§1)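 Adult C57BL/6 mice received a single bolus of 10 mg/kg by tail-vein iv injection or 100 or 200 mg/kg by oral gavage, with n = 5 per group and vehicle controls. Samples were taken at 0.5–48 h. Blood came by cardiac puncture under isoflurane, and tissues were dissected at the same time and frozen at −80°C. Tissues were homogenized in 5 mM ammonium formate, pH 7, and assayed by LC-ESI-MS/MS against matrix-matched standards.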

Plasma [4] = assay: Drug uptake in C57BL/6 mouse plasma at 50 to 200 mg/kg, po as single dose measured at 2 hrs; format: ADME, organism-based; set-up: dose 50-200 mg/kg, route oral; conditions: in vivo
Method in brief: (§2)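 Plasma came from two studies in C57BL/6 mice. Study 1: single iv dose of 10 mg/kg or oral dose of 100 or 200 mg/kg, n = 5, blood by cardiac puncture at 0.5–48 h. Study 2 (males): iv 10 or 20 mg/kg, oral 50 or 100 mg/kg, serial plasma to 24 h (iv) or 16 h (oral). Plasma was separated at 12,000g for 5 min at 4°C and measured by LC-ESI-MS/MS.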

Lung [5] = assay: Drug uptake in C57BL/6 mouse lung at 50 to 200 mg/kg, po as single dose measured at 2 hrs; format: ADME, organism-based; set-up: dose 50-200 mg/kg, route oral; conditions: in vivo
Spleen [6] = assay: Drug uptake in C57BL/6 mouse spleen at 50 to 200 mg/kg, po as single dose measured at 2 hrs; format: ADME, organism-based; set-up: dose 50-200 mg/kg, route oral; conditions: in vivo; method in brief: as §1
[7] = Drug uptake in C57BL/6 mouse adipose tissue at 50 to 200 mg/kg, po as single dose measured at 2 hrs; format: ADME, organism-based; set-up: dose 50-200 mg/kg, route oral; conditions: in vivo
[8] = Drug uptake in C57BL/6 mouse adipose tissue at 10 mg/kg, iv as single dose measured at 24 hrs; format: ADME, organism-based; set-up: dose 10 mg/kg, route intravenous; conditions: in vivo
Brain [9] = assay: Drug uptake in C57BL/6 mouse brain at 10 mg/kg, iv as single dose measured at 24 hrs; format: ADME, organism-based; set-up: dose 10 mg/kg, route intravenous; conditions: in vivo; method in brief: as §1
Spleen [10] = assay: Drug uptake in C57BL/6 mouse spleen at 10 mg/kg, iv as single dose measured at 24 hrs; format: ADME, organism-based; set-up: dose 10 mg/kg, route intravenous; conditions: in vivo; method in brief: as §1
Intestine [11] = assay: Drug uptake in C57BL/6 mouse intestine at 10 mg/kg, iv as single dose measured at 24 hrs; format: ADME, organism-based; set-up: dose 10 mg/kg, route intravenous; conditions: in vivo
[12] = Drug uptake in C57BL/6 mouse retina at 50 to 200 mg/kg, po as single dose measured at 2 hrs; format: ADME, organism-based; set-up: dose 50-200 mg/kg, route oral; conditions: in vivo
[13] = Fraction unbound in C57BL/6 mouse plasma at 300 uM up to 24 hrs by equilibrium dialysis method; format: ADME, cell-free
Method in brief: (§3)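 Equilibrium dialysis used male C57BL/6 plasma spiked with the drug against PBS across a 5-kDa membrane. The plate was rotated at 37°C under humidified 5% CO2 for 24 h, in triplicate. The plasma side was taken as bound and the PBS side as free, both measured by LC-MS/MS. Fraction unbound was calculated relative to total plasma concentration.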

Liver [14] = assay: Drug uptake in C57BL/6 mouse liver at 50 to 200 mg/kg, po as single dose measured at 2 hrs; format: ADME, organism-based; set-up: dose 50-200 mg/kg, route oral; conditions: in vivo; method in brief: as §1
Plasma [15] = assay: Drug uptake in C57BL/6 mouse plasma at 10 mg/kg, iv as single dose measured at 24 hrs; format: ADME, organism-based; set-up: dose 10 mg/kg, route intravenous; conditions: in vivo; method in brief: as §2
[16] = Ratio of drug level in blood to plasma in C57BL/6 mouse after 30 mins; format: ADME; conditions: blood and plasma
Method in brief: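 Pooled heparinized whole blood from male C57BL/6 mice was spiked at 0.1, 1, 10 and 100 μM final, in triplicate, and incubated at 37°C for 30 min with mixing every 5 min. Whole blood was sampled, and plasma was obtained by centrifugation. Both were measured by LC-MS/MS, and the ratio was calculated from the whole-blood and plasma concentrations.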

Muscle tissue [17] = assay: Drug uptake in C57BL/6 mouse muscle at 10 mg/kg, iv as single dose measured at 24 hrs; format: ADME, organism-based; set-up: dose 10 mg/kg, route intravenous; conditions: in vivo
[18] = Drug uptake in C57BL/6 mouse adrenal gland at 50 to 200 mg/kg, po as single dose measured at 2 hrs; format: ADME, organism-based; set-up: dose 50-200 mg/kg, route oral; conditions: in vivo
[19] = Drug uptake in C57BL/6 mouse vitreous humor at 50 to 200 mg/kg, po as single dose measured at 2 hrs; format: ADME, organism-based; set-up: dose 50-200 mg/kg, route oral; conditions: in vivo
[20] = Drug uptake in C57BL/6 mouse adrenal gland at 10 mg/kg, iv as single dose measured at 24 hrs; format: ADME, organism-based; set-up: dose 10 mg/kg, route intravenous; conditions: in vivo
Lung [21] = assay: Drug uptake in C57BL/6 mouse lung at 10 mg/kg, iv as single dose measured at 24 hrs; format: ADME, organism-based; set-up: dose 10 mg/kg, route intravenous; conditions: in vivo
Bone marrow [22] = assay: Drug uptake in C57BL/6 mouse bone marrow at 10 mg/kg, iv as single dose measured at 24 hrs; format: ADME, organism-based; set-up: dose 10 mg/kg, route intravenous; conditions: in vivo; method in brief: as §1
[23] = Drug uptake in C57BL/6 mouse retina at 10 mg/kg, iv as single dose measured at 24 hrs; format: ADME, organism-based; set-up: dose 10 mg/kg, route intravenous; conditions: in vivo; method in brief: as §1
Bone marrow [24] = assay: Drug uptake in C57BL/6 mouse bone marrow at 50 to 200 mg/kg, po as single dose measured at 2 hrs; format: ADME, organism-based; set-up: dose 50-200 mg/kg, route oral; conditions: in vivo; method in brief: as §1
[25] = Fraction unbound in C57BL/6 mouse plasma at 0.1 uM up to 24 hrs by equilibrium dialysis method; format: ADME, cell-free; method in brief: as §3
Brain [26] = assay: Drug uptake in C57BL/6 mouse brain at 50 to 200 mg/kg, po as single dose measured at 2 hrs; format: ADME, organism-based; set-up: dose 50-200 mg/kg, route oral; conditions: in vivo; method in brief: as §1
[27] = Cytotoxicity against doxorubicin-resistant human UKF-NB-3 cells after 96 hrs by MTT assay; format: functional, cell-based; conditions: UKF-NB-3, 96 h
[28] = Drug uptake in C57BL/6 mouse vitreous humor at 10 mg/kg, iv as single dose measured at 24 hrs; format: ADME, organism-based; set-up: dose 10 mg/kg, route intravenous; conditions: in vivo; method in brief: as §1

Drug uptake (Muscle tissue [1]): Active
Drug uptake (Intestine [2]): Active
Drug uptake (Liver [3]): Not Active
Drug uptake (Plasma [4]): Active
Drug uptake (Lung [5]): Active
Drug uptake (Spleen [6]): Active
Drug uptake [7]: Active
Drug uptake [8]: Not Active
Drug uptake (Brain [9]): Not Active
Drug uptake (Spleen [10]): Not Active
Drug uptake (Intestine [11]): Not Active
Drug uptake [12]: Active
fraction unbound at 24 h, 300 µM [13]: 0.118
Drug uptake (Liver [14]): Active
Drug uptake (Plasma [15]): Not Active
blood plasma ratio at 0.5 h [16]: 0.7
Drug uptake (Muscle tissue [17]): Not Active
Drug uptake [18]: Active
Drug uptake [19]: Not Active
Drug uptake [20]: Not Active
Drug uptake (Lung [21]): Not Active
Drug uptake (Bone marrow [22]): Not Active
Drug uptake [23]: Not Active
Drug uptake (Bone marrow [24]): Not Active
fraction unbound at 24 h, 0.1 µM [25]: 0.007
Drug uptake (Brain [26]): Not Active
Drug uptake [28]: Not Active
SMILES: COc1ccc(C2=N[C@@H](c3ccc(Cl)cc3)[C@@H](c3ccc(Cl)cc3)N2C(=O)N2CCNC(=O)C2)c(OC(C)C)c1 [NUTLIN-3]
IC50 [27]: 5.56 µM
